In data set [1] the target is T1, Solute carrier family 2, facilitated glucose transporter member 1 (Homo sapiens) (UniProt P11166).
T1 sequence (whole entry): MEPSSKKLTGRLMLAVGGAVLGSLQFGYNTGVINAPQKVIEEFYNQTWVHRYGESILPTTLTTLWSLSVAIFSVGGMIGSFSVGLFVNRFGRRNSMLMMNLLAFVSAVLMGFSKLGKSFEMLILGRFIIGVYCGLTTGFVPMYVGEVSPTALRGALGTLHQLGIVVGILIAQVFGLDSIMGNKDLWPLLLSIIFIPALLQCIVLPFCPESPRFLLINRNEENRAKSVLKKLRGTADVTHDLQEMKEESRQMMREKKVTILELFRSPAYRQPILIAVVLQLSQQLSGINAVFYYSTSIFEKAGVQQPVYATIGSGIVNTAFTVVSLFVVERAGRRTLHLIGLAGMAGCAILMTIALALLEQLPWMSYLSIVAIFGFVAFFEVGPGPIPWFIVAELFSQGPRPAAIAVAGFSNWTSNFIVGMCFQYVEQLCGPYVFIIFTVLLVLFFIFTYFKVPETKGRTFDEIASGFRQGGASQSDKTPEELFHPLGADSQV
The data set is described as follows: Inhibition of transport activity of human GLUT1 expressed in hexose transporter deficient VW4000fgy1 yeast cells assessed as reduction in transporter-mediated [14C]-hexose uptake into cells at 100 uM measured after 10 mins by scintillation counting method relative to control. The format is cell-based. The method, boiled down:
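The hxt0 yeast strain expressing one human GLUT was grown at 30 °C and resuspended in PBS pH 7.4 at OD600 ~10. Uptake was started with 14C-glucose at 5 mM final (GLUT1, GLUT4) or 14C-fructose at 10 mM final (GLUT5). It was quenched after 10 min with ice-cold 0.1 M KPi/0.1 M LiCl pH 5.5, filtered and counted by scintillation. Compound at 100 μM with 1% DMSO; DMSO control and phloretin 200 μM (GLUT1/4) or MSNBA 100 μM (GLUT5) as references. Triplicates.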

The subject of data set [2] is CCRF-CEM. Briefly: Cell cycle arrest in human CCRF-CEM cells assessed as decrease in accumulation at G2/M phase measured after 72 hrs by NIM-DAPI staining based flow cytometry. It is filed as functional. The method in brief:
(§1)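 An asynchronous CEM culture was seeded at 100,000 cells/well in 1 mL complete RPMI and exposed to 10, 25 or 50 μM for 72 h. Controls were untreated cells, DMSO and hydrogen peroxide. Cells were pelleted at 262 g, resuspended, and stained with NIM-DAPI, which permeabilizes and stains DNA in one step. About 100,000 events per sample were read by flow cytometry. Triplicates.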
In general terms: Flow cytometry measures light scatter and fluorescence of single cells or particles in a stream.

Data set [3] deals with Histone deacetylase 4 (Homo sapiens) (UniProt P56524). Briefly: Inhibition of recombinant human N-terminal GST-tagged HDAC4 (627 to end residues) expressed in baculovirus infected Sf9 insect cells assessed as residual activity at 50 uM using Boc-Lys(trifluoroacetyl)-AMC as substrate preincubated for 60 mins followed by substrate addition and measured after 60 mins by fluorescence assay relative to control. The note with it: time 120.0 min.
Sequence of Histone deacetylase 4 (Homo sapiens) (P56524 whole entry): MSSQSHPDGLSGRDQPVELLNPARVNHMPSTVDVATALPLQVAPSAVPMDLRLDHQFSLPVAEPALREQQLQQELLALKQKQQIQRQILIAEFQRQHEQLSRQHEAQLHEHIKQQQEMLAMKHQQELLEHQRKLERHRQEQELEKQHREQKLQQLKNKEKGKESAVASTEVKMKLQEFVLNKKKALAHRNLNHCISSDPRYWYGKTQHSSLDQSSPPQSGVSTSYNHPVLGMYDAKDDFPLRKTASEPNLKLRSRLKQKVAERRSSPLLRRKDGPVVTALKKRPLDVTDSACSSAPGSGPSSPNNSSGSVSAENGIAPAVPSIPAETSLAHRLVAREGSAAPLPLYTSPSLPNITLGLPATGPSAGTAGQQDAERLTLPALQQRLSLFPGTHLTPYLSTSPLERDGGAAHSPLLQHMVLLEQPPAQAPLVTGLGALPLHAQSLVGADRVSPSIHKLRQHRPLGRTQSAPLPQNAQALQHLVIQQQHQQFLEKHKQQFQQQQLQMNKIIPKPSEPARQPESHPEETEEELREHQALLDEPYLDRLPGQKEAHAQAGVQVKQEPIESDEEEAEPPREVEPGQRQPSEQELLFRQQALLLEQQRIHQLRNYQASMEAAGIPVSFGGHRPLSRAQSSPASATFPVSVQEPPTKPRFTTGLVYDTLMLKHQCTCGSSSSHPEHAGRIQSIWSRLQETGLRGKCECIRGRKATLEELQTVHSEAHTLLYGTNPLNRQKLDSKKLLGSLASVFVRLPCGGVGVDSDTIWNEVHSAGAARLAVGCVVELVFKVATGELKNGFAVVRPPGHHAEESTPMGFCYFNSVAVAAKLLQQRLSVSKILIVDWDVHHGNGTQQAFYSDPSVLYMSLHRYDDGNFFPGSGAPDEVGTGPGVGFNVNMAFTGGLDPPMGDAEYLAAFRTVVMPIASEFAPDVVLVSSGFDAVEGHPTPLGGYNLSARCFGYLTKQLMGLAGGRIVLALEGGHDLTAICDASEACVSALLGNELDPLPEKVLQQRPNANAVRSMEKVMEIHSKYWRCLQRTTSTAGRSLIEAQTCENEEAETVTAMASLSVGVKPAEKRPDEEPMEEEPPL

Data set [4] addresses T2, Solute carrier family 2, facilitated glucose transporter member 1 (Homo sapiens, UniProt P11166).
T2 sequence (P11166 whole entry): T1 sequence (whole entry)
Briefly: Inhibition of transport activity of human GLUT1 expressed in hexose transporter deficient VW4000fgy1 yeast cells assessed as reduction in transporter-mediated [14C]-hexose uptake into cells measured after 10 mins by scintillation counting method. It is filed as cell-based. The method in brief:
(§2)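 GLUT1 (VW4000fgy1) or GLUT4 (VW4000fgy1erg4) hxt0 yeast were grown on maltose and then glucose and resuspended in PBS pH 7.4 at OD600 ~10. Compound was used at 0.1–100 μM, final 1% DMSO. Uptake of 5 mM 14C-glucose over 10 min was stopped with ice-cold quench buffer, filtered and counted by scintillation. IC50 was taken from dose-response curves of three independent measurements.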

Data set [5] deals with CCRF-CEM. Briefly: Cell cycle arrest in human CCRF-CEM cells assessed as decrease in accumulation at S phase measured after 72 hrs by NIM-DAPI staining based flow cytometry. The format is functional. The method, boiled down:
as §1

The nature of data set [6]: Toxicity in SCID mouse xenografted with human CCRF-CEM cells assessed as body weight loss at 50 mg/kg, ip administered daily for 5 days with 2 days interval for 18 days. The format is organism-based. The note with it: in vivo, 432 h, time 18 day. (In general: A xenograft is tissue or cells of one species grown in another, often human tumour cells in immunodeficient mice.)

In data set [7] the target is T3, Solute carrier family 2, facilitated glucose transporter member 4 (Homo sapiens, UniProt P14672).
T3 sequence (P14672 whole entry): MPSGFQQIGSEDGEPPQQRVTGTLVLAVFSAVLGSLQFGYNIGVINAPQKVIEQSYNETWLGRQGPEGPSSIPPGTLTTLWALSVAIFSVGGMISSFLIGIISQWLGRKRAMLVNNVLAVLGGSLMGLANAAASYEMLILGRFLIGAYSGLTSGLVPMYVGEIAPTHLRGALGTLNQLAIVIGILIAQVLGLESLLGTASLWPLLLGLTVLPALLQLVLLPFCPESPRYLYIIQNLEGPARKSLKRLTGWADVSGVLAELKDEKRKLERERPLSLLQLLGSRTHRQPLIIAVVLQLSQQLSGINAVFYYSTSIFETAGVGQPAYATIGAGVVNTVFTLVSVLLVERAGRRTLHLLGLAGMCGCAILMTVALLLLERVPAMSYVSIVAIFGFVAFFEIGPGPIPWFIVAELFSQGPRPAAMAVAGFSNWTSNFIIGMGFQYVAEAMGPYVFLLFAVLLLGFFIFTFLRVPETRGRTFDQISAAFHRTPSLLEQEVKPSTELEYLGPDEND
Briefly: Inhibition of transport activity of human GLUT4 expressed in hexose transporter deficient W4000fgy1 erg4 yeast cells assessed as reduction in transporter-mediated [14C]-hexose uptake into cells measured after 10 mins by scintillation counting method. The format is cell-based. The method, boiled down:
as §2

The test system of the next data set is K562. Briefly: Cytotoxicity against human K562 cells assessed as reduction in cell viability measured after 48 hrs by Hoechst 33342/propidium iodide staining based imaging analysis. The format is functional. The method in brief:
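Cells were seeded at 10,000 per well (HS-27 at 3,000) in 10% FBS RPMI (leukemic lines) or DMEM (MDA-MB-231, HS-27). Compound in DMSO (1% v/v final) at 0.5–100 µM for 48 h. Hoechst 33342 and PI were added 2 h before automated imaging; dead cells were co-stained. Quadruplicates. CC50 was taken by linear interpolation between the two concentrations nearest 50% death.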

A short description of data set [8]: Selectivity index, ratio of CC50 for human HS27 cells to CC50 for human CCRF-CEM cells. The method, boiled down:
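Ratio of HS-27 CC50 to CCRF-CEM CC50. Both came from Hoechst/PI differential nuclear staining imaging after 48 h exposure to 0.5–100 µM, in quadruplicate, with 10,000 CEM or 3,000 HS-27 cells/well. Each CC50 was estimated by linear interpolation between the two concentrations nearest 50% cell death.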

The nature of data set [9]: Toxicity in SCID mouse assessed as death at 500 mg/kg, ip administered as single dose. The format is organism-based. The note with it: in vivo. The method, boiled down:
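SCID mice aged 8–10 weeks were kept in individually ventilated cages on a 12 h light/dark cycle with autoclaved pellets and water ad libitum.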

For the compound `O=C(CN1C(=O)S/C(=C/c2ccco2)C1=O)Nc1nc2ccccc2s1`, the inhibition in data set [1] was 100%. Moreover, the Activity entry with CCRF-CEM [2] was “Dose-dependent effect”; in [3] it was greater than 50%; with CCRF-CEM [5] it was “Dose-dependent effect”; in data set [6] it was “Non-Toxic”; in data set [9], “Non-Toxic”. Also, the results for the 50% inhibitory concentration (IC50) in [4] and in data set [7] were 11.4 µM and 6.8 µM, respectively. The cytotoxic concentration (CC50) in the data set with K562 was found to be 91.9 µM. In addition, the Selectivity Index in [8] is greater than 25.8.

Take `O=C(CN1C(=O)S/C(=C/c2ccco2)C1=O)Nc1ccc(Cl)c(Cl)c1`: in data set [1], the inhibition was greater than 50%. For the same compound, the Activity in data set [3] is greater than 50%. Further, the half-inhibitory concentration (IC50) amounted to 14.7 µM in [4] and 152 µM in data set [7]. In addition, the cytotoxic concentration (CC50) in the data set with K562 amounted to 43.3 µM. Further, the Selectivity Index in data set [8] is greater than 12.8.

A word on the inhibition: it is the drop in the measured response relative to a control, in per cent. A word on the IC50: it is the concentration that gives 50% inhibition. The CC50 is the concentration that lowers cell viability or growth by half.

Values taken from ChEMBL document CHEMBL4765368, “Structure guided design and synthesis of furyl thiazolidinedione derivatives as inhibitors of GLUT 1 and GLUT 4, and evaluation of their anti-leukemic potential” (Eur J Med Chem, 2020).
